Published values from different studies.
Each line is one published result; the experiments were not run side by side.
Target: Macrophage-stimulating protein receptor (MST1R, Homo sapiens, UniProt Q04912)

SMILES	effect on	action	technique	concentration	measurement	result
Cc1ccc(C(=O)NCc2ccsc2)cc1C#Cc1cn(C(C)C)c2ncnc(N)c12	enzyme activity	inhibitor	–	1 µM	activity vs control	80%
COc1cccc2c(NCc3ccccc3)nc(-n3c(N)nc4ccccc43)nc12	target engagement in cells	inhibitor	chemoproteomics	20 mM	inhibition	-13.2%
O=C1CCc2cc(Nc3cc(OC4CCOCC4)c([N+](=O)[O-])cc3Cl)ccc2N1	cell-free assay	–	competition with immobilised ligand	1 µM	remaining binding	100%
Clc1ccc(Nc2nnc(Cc3ccncc3)c3ccccc23)cc1	cell-free assay	–	–	0.5 µM	remaining signal	91.6%
COc1cc(-c2cn(C3CCc4ccccc4N(CC(F)(F)F)C3=O)nn2)ccc1-n1ccc(C)n1 (stereo not drawn)	cell-free assay	–	competition with immobilised ligand	1 µM	remaining binding	96%
COc1cc2ncnc(Nc3ccc(Oc4ccccc4)cc3C)c2cc1OC	enzyme activity	inhibitor	–	1 µM	inhibition	-3%
O=C(Nc1cnn(-c2csc(C(=O)NC3COC3)c2)c1)Nc1c(F)cccc1Cl	enzyme activity	inhibitor	–	5 µM	remaining activity	100%
CNC(=O)c1cc(Oc2ccc(NC(=O)Nc3ccc(Cl)c(C(F)(F)F)c3)cc2)ccn1	cell-free assay	–	–	10 µM	inhibition	-5%
CC(C)(O)[C@H]1CC[C@H](Nc2ccc3ncc(-c4cccc(C(F)(F)F)c4)n3n2)CC1	enzyme activity	inhibitor	–	1 µM	remaining activity	101%
CC(C)(C)c1nc2c(s1)c1nc(N)ncc1c1ccc(NS(=O)(=O)c3c(F)cccc3F)c(F)c12	enzyme activity	inhibitor	radiometric	1 µM	remaining activity	116%
CC(=O)c1c(NS(C)(=O)=O)c2cc(-c3ccc(Cl)cc3)c(-c3ccc(Cl)cc3Cl)nc2n(C)c1=O	cell-free assay	–	competition with immobilised ligand	1 µM	remaining binding	88%
Oc1cccc(-c2nc(N3CCOCC3)c3oc4ncccc4c3n2)c1	cell-free assay	–	–	0.5 µM	remaining signal	94.3%
CCN(CC)CCNC(=O)c1c(C)[nH]c(/C=C2\C(=O)Nc3ccc(F)cc32)c1C	cell-free assay	–	–	10 µM	inhibition	-1%
Cc1noc([C@H]2C[C@@H](c3ccc(C(F)(F)F)cc3)CN(C(=O)N3CCS(=O)(=O)C3)C2)n1	cell-free assay	–	competition with immobilised ligand	1 µM	remaining binding	100%
Cc1[nH]c(/C=C2\C(=O)Nc3ccc(F)cc32)c(C)c1C(=O)N[C@H]1CCN(C(=O)N(C)C)C1	enzyme activity	inhibitor	–	1 µM	remaining activity	96%
Cc1cc(-n2nc(Cc3cc(F)cc(C(F)(F)F)c3)nc2C)ccc1C(N)=O	cell-free assay	–	competition with immobilised ligand	1 µM	remaining binding	100%
CCCS(=O)(=O)Nc1ccc(F)c(C(=O)c2c[nH]c3ncc(-c4ccc(Cl)cc4)cc23)c1F	enzyme activity	inhibitor	–	1 µM	inhibition	< 10%
CCN(CC)c1ccc(C2=NNC(=O)CC2C)cc1[N+](=O)[O-] (stereo not drawn)	enzyme activity	inhibitor	–	10 µM	remaining activity	106%
